Source: PubChem BioAssay AID504383 (The Scripps Research Institute Molecular Screening Center, 2011)
In all, about 2,500 compounds went through this assay and about 1,200 (48%) were called active. So high a share suggests a set chosen from earlier hits. This is one part of the list. Unmarked numbers belong to inactive results.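 Rule for the calls: active = mean activation above the low control average plus 3 SD, as set in the primary screen (cut at about 12% in these data); inactive = the rest.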

target: Troponin I, cardiac muscle (Homo sapiens) + Troponin T, cardiac muscle (Homo sapiens) + Troponin C, slow skeletal and cardiac muscles (Homo sapiens) (UniProt P19429+P45379+P63316); assay: calcium sensitizers of cardiac thin filaments – biochemical, IANBD-TnC fluorescence, triplicate, confirmation (AID 504383); conditions: IANBD-labeled cardiac RTF, Ca2+ sensitivity fluorescence; at 7.2 µM; stronger effect = higher value; scaled from EC20 to saturating calcium; tested at EC20 calcium, 0.472 mM;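 note: 0% = DMSO at 0.472 mM calcium and 100% = DMSO at 2.9 mM calcium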
Method in brief: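 Assay system: labelled regulated thin filament protein complex; schedule: 15 min compound incubation with filaments at 25 °C; benchmarks: low control EC20 calcium, high control EC100 calcium; reagent: Ca2+ 0.472 mM, EC20 level; doses: one dose, 7.2 µM nominal; evaluation: fluorescence gain scaled between EC20 and EC100 calcium controls; signal: filament fluorescence intensity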

SMILES	activation
C[C@H]1COc2c(N3CCN(C)CC3)c(F)cc3c(=O)c(C(=O)O)cn1c23	6.23%
COc1cccc2c1C(=O)c1c(O)c3c(c(O)c1C2=O)C[C@](O)(C(C)=O)C[C@H]3O[C@@H]1C[C@@H](N)[C@@H](O)[C@@H](C)O1	4.79%
CC(=O)N(C)c1ccc(C(O)(C(F)(F)F)C(F)(F)F)cc1	30.4% (active)
CCOc1nnc(C)c2c(C)n(-c3cccc(Cl)c3)nc12	5.31%
CC(=O)Oc1ccc(N2C(=O)C3C(C2=O)C(C(=O)c2ccc(Cl)cc2)N2CCCC32)cc1 (configuration not stated)	77.4% (active)
O=C(Nc1ccccc1)c1ccc(NCCc2ccccc2)c([N+](=O)[O-])c1	5.71%
COc1ccc(-c2onc3ccc(C(C)=O)cc23)cc1	18% (active)
C[C@H](CO)N1C[C@H](C)[C@@H](CN(C)C(=O)Nc2ccc(F)cc2)Oc2ccc(NS(C)(=O)=O)cc2C1=O	9.89%
CCN1C(=O)/C(=C/C=C2\N(CC)c3cc(S(=O)(=O)N(C)C)ccc3N2c2ccccc2)SC1=S	10.6%
N#CC1(C#N)C(c2ccccc2)OC23CCCCC2C1(C#N)C(=N)O3 (configuration not stated)	-2.46%
COC(=O)c1sc(N2C(=O)C(O)=C(C(=O)c3ccc(C)o3)C2c2ccc(F)cc2)nc1C (configuration not stated)	35% (active)
CC1(C)CC2CC(C)(CN2C(=S)Nc2ccccc2F)C1 (configuration not stated)	3.28%
O=S1(=O)CCOC[C@H](CC2CCCCC2)N1Cc1ccccc1	3.3%
COc1ccc(-c2noc(CCC(=O)NCCc3ccccc3)n2)cc1	10.9%
CCc1ccc(C(=O)NNc2cc(Cl)ccc2Cl)cc1	16.7% (active)
COCCNC(=O)/C(C#N)=C/c1ccc(N2CCOCC2)o1	9.29%
CC1=C(C#N)C(=O)OC(C)(C)C1	10.4%
CC1CC(C)(C)NC(=S)N1CCCC(=O)Nc1ccccc1F (configuration not stated)	-0.32%
O=C(Nc1ccccc1F)C(=Cc1sc(N2CCOCC2)nc1-c1ccccc1)C(=O)Nc1ccccc1F	-0.07%
CCc1ccccc1NC(=O)COc1ccc2c(=O)c(Oc3cc(C)ccc3C)coc2c1	2310% (active)
COc1ccc(-c2nn(-c3ccccc3)cc2/C=N/NC(N)=S)cc1OC	29% (active)
CCOC(=O)c1ccc(-c2c(-c3ccc4c(c3)OCO4)noc2C)cc1F	12% (active)
CN(CC(=O)Nc1ccccc1Cl)C(=O)c1cc(=O)[nH]c2ccccc12	49.3% (active)

SMILES	activation
Cn1c(=O)cc(SCC(=O)NCC2COc3ccccc3O2)c2ccccc21 (configuration not stated)	7.4%
COc1ccc(CN2CCN(C(=O)c3ccccc3F)CC2)c(OC)c1OC	44.3% (active)
Cc1cccn2c(=O)c3cc(C#N)c(=NC(=O)c4cccs4)n(CCCOC(C)C)c3nc12	4.3%
CCCCOc1cccc(C2C(C(=O)c3cccs3)=C(O)C(=O)N2Cc2cccnc2)c1 (configuration not stated)	-3.36%
Oc1[nH]c2ccccc2c1N=Nc1ccccc1F	2.72%
COc1ccc(N=Cc2sc(O)c3ccccc23)cc1	152% (active)
CCOc1cc(N2CCOCC2)c(OCC)cc1NC(=O)CCS(=O)(=O)c1ccc(Cl)cc1	72% (active)
CNC(=S)N1N=C(c2ccc(Br)cc2)CC1c1ccc(N(C)C)cc1 (configuration not stated)	31% (active)
Cn1cccc1/C=C1\SC(=S)N(CC(=O)O)C1=O	14.1% (active)
O=c1oc2c(CN3CCCCC3)c(O)ccc2cc1-c1nc2ccccc2[nH]1	224% (active)
O=C(CSc1ccc(-c2cccs2)nn1)N1CCCCC1	0.96%
CC1(C)c2ccccc2N2CC(=O)N(CC(N)=O)C21C (configuration not stated)	70.2% (active)
COc1cc2c(cc1OC)CN(Cc1cc(=O)oc3cc(C)c(C)cc13)CC2	-0.4%
COc1ccccc1C(=O)Nc1ccc(OC(C)C(=O)N2CCOCC2)cc1 (configuration not stated)	2020% (active)
COc1ccc(C2=NS(=O)(=O)N(C)C(C(=O)NC3CCCC3)=C2)cc1	-1.79%
COc1ccccc1NC(=O)/C=C/C(=O)O	9.02%
Cc1noc(C)c1S(=O)(=O)N(C)C[C@H]1Oc2ccc(NC(=O)CCC(F)(F)F)cc2C(=O)N([C@H](C)CO)C[C@@H]1C	10.2%
Nc1c(C(=O)c2cccs2)sc2nsc(SCCN3CCCCC3)c12	-1.4%
COc1ccccc1N1CCN(c2ccc([N+](=O)[O-])cc2Cl)CC1	90.7% (active)
CC1CCN(c2ccc3c(c2)S(=O)(=O)c2cccc(C(=O)NCc4ccc(F)cc4)c2C3=O)CC1	1.28%
N#CC(C#N)=C1C=C2C=C(N3CCOCC3)CCC2CC1 (configuration not stated)	-1.16%
Cc1ccccc1NS(=O)(=O)c1ccc(OCC(=O)N2CCCCC2)cc1	6.33%
CC1CC(C)CN(C(=O)COC(=O)CCc2nc3ccccc3c(=O)[nH]2)C1 (configuration not stated)	8.84%

SMILES	activation
O=C(c1ccccc1)N1CCN(C(=O)c2ccccc2)CC1	4.62%
CCOC(=O)c1ccc[n+](CC(=O)Nc2cc(C(F)(F)F)ccc2Cl)c1	13% (active)
N#C/C(=C\C=C\c1ccccc1)c1nc(-c2ccc3c(c2)OCO3)cs1	7.13%
COC1=C/C(=C/c2c(N)n3cc(C)sc3nc2=O)C=CC1=O	4.28%
CN1CC=C2C(C#N)=C(N)C(C#N)(C#N)C(CCc3ccccc3)C2C1 (configuration not stated)	46% (active)
COC(=O)C1=NN(C(=O)c2ccc(Br)cc2)C(O)(C(C)(C)C)C1 (configuration not stated)	13.4% (active)
O=C(NCc1ccccc1)c1ccc(N2CCC3(CC2)CC(c2ccccc2)=NO3)c([N+](=O)[O-])c1	5.88%
Cc1cc(C)n(-c2ccc(C(=O)O)cc2)n1	16.2% (active)
O=S(=O)(c1ccc(F)cc1)N1CCN(CCOc2ccccc2)CC1	956% (active)
Cc1cc(C=C2C(=O)c3ccccc3C2=O)c(C)n1-c1ccc(Cl)cc1	13.3% (active)
COc1ccc(-c2nn(CCC(=O)O)cc2/C=C2\SC(N)=NC2=O)cc1	8.42%
COc1ccc(N=C(N)N=C(N)N)c(OC)c1	7.88%
COc1cccc(C2CC(c3ccccc3)n3ncnc3N2)c1 (configuration not stated)	19.8% (active)
CC1=CC(=C(C#N)C#N)C=C(C)N1Cc1ccc(Cl)cc1	52.2% (active)
O=C1C(=Cc2ccco2)CCCC1=Cc1ccco1	93.5% (active)
O=C(COC(=O)C1CCC(=O)N1)Nc1ccc(Oc2ccccc2)cc1 (configuration not stated)	5.98%
c1ccc(-c2cn3nc4c(nc3n2)CCCC4)cc1	48.2% (active)
N#C/C(=C/c1ccc(N2CCOCC2)o1)c1nc2ccccc2[nH]1	11.4%
O=C1c2cccc3c(N4CCCCC4)ccc(c23)C(=O)N1c1ccccc1O	-0.04%
C/C(O)=c1/ccc2cccc3nc(C)nc1c23	62.2% (active)
O=c1c(/C=N/Nc2ccccc2)c(Sc2nnnn2-c2ccccc2)nc2ccccn12	2.36%
CCC(=O)Nc1ccc2oc(-c3cccnc3)nc2c1	210% (active)
Cc1cc(NC(=O)CN2C(=O)[C@@H]3[C@H](C2=O)[C@@H]2C[C@H]3C(Br)C2Br)no1 (some centres not stated)	40% (active)

SMILES	activation
O=C1CC(c2cccc(Oc3ccccc3)c2)NC(=O)N1 (configuration not stated)	6.43%
O=C(O)c1ccc(-n2c(/C=C/c3cccc([N+](=O)[O-])c3)nc3ccccc3c2=O)cc1	15.1% (active)
C/C(=N/NC(=O)CNC(=O)Cc1ccccc1)c1ccco1	5.62%
CC(C)(C)C(=O)/C=c1\s/c(=C\c2ccc(-c3ccc([N+](=O)[O-])cc3)o2)c(=O)n1CC(=O)NC(N)=O	46.3% (active)
N#CC1CC(c2ccc([N+](=O)[O-])cc2)=NN1c1ccc([N+](=O)[O-])cc1 (configuration not stated)	6.69%
COc1cc(OC)c(C(=O)OC(C)C(=O)Nc2cccc(C(F)(F)F)c2)cc1OC (configuration not stated)	32.5% (active)
O=C(COc1ccccc1Cl)N1CCN(c2ccccn2)CC1	10.9%
CCCNC(=O)Cn1c(=O)/c(=C\c2ccc(-c3ccc([N+](=O)[O-])cc3)o2)s/c1=C\C(=O)C(C)(C)C	28.6% (active)
Cc1ccc(S(=O)(=O)c2cccc(S(=O)(=O)N3CCOCC3)c2)cc1S(=O)(=O)N1CCOCC1	20.6% (active)
CC(COC(=O)c1ccccc1)(COC(=O)c1ccccc1)/[N+]([O-])=C/c1ccccc1	32% (active)
CN1CC=C2C(C#N)=C(N)C(C#N)(C#N)C(Cc3ccccc3)C2C1 (configuration not stated)	12.3% (active)
Cc1ccc(-c2nc(C)sc2CC(=O)O)cc1	28.5% (active)
Oc1ccc(-c2c(C3=CCCCC3)sc3ccccc23)cc1	125% (active)
CCC(c1nnnn1C1CCCCC1)N1CCN(C(=O)c2ccco2)CC1 (configuration not stated)	23.4% (active)
Cc1ccc(CNC(=O)CCn2cc(-c3ccc(C)cc3)nc2-c2ccncc2)cc1	57.1% (active)
CN(Cc1ccccc1)C(=O)c1ccc(NC(=O)Cc2ccc(NC(=O)C3CCCN(S(=O)(=O)c4cccc([N+](=O)[O-])c4)C3)cc2)cc1 (configuration not stated)	6.95%
O=c1[nH]c2ccccc2nc1/C=C/c1ccc(F)cc1	9.41%
CCOc1nc(OCC)c2[nH]c(C(=O)O)c(Br)c2n1	4.87%
O=[N+]([O-])c1ccc(/C=C/C2=NN(c3ccccc3)C(c3ccco3)C2)cc1 (configuration not stated)	31.7% (active)
CCC1SC(=Nc2cccc(C)c2)NC1=O (configuration not stated)	143% (active)
Cc1ccc(N=C2NC(=O)/C(=C/c3cccnc3)S2)cc1C	3.85%
C[C@H](CO)N1C[C@H](C)[C@@H](CN(C)Cc2ccncc2)Oc2c(NC(=O)c3ccncc3)cccc2C1=O	16.5% (active)
Cc1cccc(N=Cc2[nH]c3ccc(Br)c(Cl)c3c2O)c1	4.45%
